In ChEMBL document CHEMBL1144463, “Rapid bactericidal activity of daptomycin against methicillin-resistant and methicillin-susceptible Staphylococcus aureus peritonitis in mice as measured with bioluminescent bacteria” (2007):
Values after ≈ are worked out from the molar mass of the structure shown.

Assays:
Type in all cases: functional
Staphylococcus aureus [1] = assay: Antimicrobial activity against bioluminescent methicillin-resistant Staphylococcus aureus Xen1
Summary of the method: (§1)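 MIC by broth microdilution following CLSI guidelines against bioluminescent lux-carrying strains (Xen-1 plasmid-borne lux, Xen-29 chromosomal lux), grown overnight in Mueller-Hinton broth at 37°C.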

Staphylococcus aureus [2] = assay: Antimicrobial activity against bioluminescent methicillin-susceptible Staphylococcus aureus Xen29; summary of the method: as §1
Staphylococcus aureus [3] = assay: Antibacterial activity against methicillin-resistant Staphylococcus aureus Xen1 infected neutropenic CD1 mouse assessed as mortality at 100 mg/kg, po within 24 hrs; conditions: Xen1, 24 h
Summary of the method: (§2)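 Female CD-1 mice (20–25 g) were made neutropenic with cyclophosphamide i.p. at 150 mg/kg 4 days and 100 mg/kg 1 day before infection. They were infected i.p. with a lethal dose of lux strain (2 × 10^7 to 5 × 10^8 CFU/mouse) suspended in 6% hog gastric mucin. A single s.c. or gavage dose was given 1 h later. Survivors were counted daily for 7 days, n=5/group.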

Staphylococcus aureus [4] = assay: Reduction in bioluminescent methicillin-sensitive Staphylococcus aureus Xen29 in neutropenic CD1 mouse with peritonitis at 100 mg/kg, sc after 3 hrs relative to control; design: scale not given: the % may be the effect or the level left; conditions: route subcutaneous
Summary of the method: (§3)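 Neutropenia was induced with cyclophosphamide 150 mg/kg i.p. at day −4 and 100 mg/kg i.p. at day −1. Mice were then infected i.p. with Xen-29 (2 × 10^7 to 5 × 10^8 CFU) in 6% mucin (n = 5/group) and dosed once, s.c. or by gavage, at 1 h. Luminescence was imaged hourly under anesthesia, 0–5 h postdosing. Mean region-of-interest flux is given as percent reduction versus time-matched saline (10 ml/kg s.c.) controls.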

Staphylococcus aureus [5] = assay: Reduction in bioluminescent methicillin-sensitive Staphylococcus aureus Xen29 in immunocompetent CD1 mouse with peritonitis at 100 mg/kg, sc after 3 hrs relative to control; design: scale not given: the % may be the effect or the level left; conditions: route subcutaneous
Summary of the method: (§4)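 Peritonitis in healthy female CD-1 mice (n = 5/group): i.p. Xen-29 (2 × 10^7 to 5 × 10^8 CFU) in 6% mucin, then a single s.c. or gavage dose at 1 h. Controls got saline 10 ml/kg s.c. Mice were anesthetized hourly (pentobarbital 60 mg/kg i.p. or isoflurane) and imaged ventral side up for 1–5 min, to 5 h postdosing. Total flux (photons/s/cm2) over the infected region was averaged per group. Percent reduction is versus time-matched saline controls.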

Staphylococcus aureus [6] = assay: Reduction in bioluminescent methicillin-sensitive Staphylococcus aureus Xen29 in neutropenic CD1 mouse with peritonitis at 100 mg/kg, sc after 5 hrs relative to control; design: scale not given: the % may be the effect or the level left; conditions: route subcutaneous; summary of the method: as §3
Staphylococcus aureus [7] = assay: Reduction in bioluminescent methicillin-sensitive Staphylococcus aureus Xen29 in neutropenic CD1 mouse with peritonitis at 100 mg/kg, sc after 2 hrs relative to control; design: scale not given: the % may be the effect or the level left; conditions: route subcutaneous; summary of the method: as §3
Staphylococcus aureus [8] = assay: Antibacterial activity against methicillin-susceptible Staphylococcus aureus Xen29 infected neutropenic CD1 mouse assessed as mortality at 100 mg/kg, po within 24 hrs; conditions: Xen29, 24 h; summary of the method: as §2
Staphylococcus aureus [9] = assay: Antibacterial activity against methicillin-susceptible Staphylococcus aureus Xen29 infected nonneutropenic CD1 mouse assessed as mouse survival at 50 mg/kg, sc after 7 days; conditions: 168 h, route subcutaneous
Summary of the method: (§5)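 Healthy female CD-1 mice (20–25 g) were infected i.p. with a lethal dose of lux strain (2 × 10^7 to 5 × 10^8 CFU/mouse) from an overnight Mueller-Hinton culture suspended in 6% hog gastric mucin. A single s.c. dose was given 1 h post-inoculation. Survival was recorded daily for 7 days, n=5/group.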

Staphylococcus aureus [10] = assay: Reduction in bioluminescent methicillin-sensitive Staphylococcus aureus Xen29 in immunocompetent CD1 mouse with peritonitis at 100 mg/kg, sc after 5 hrs relative to control; design: scale not given: the % may be the effect or the level left; conditions: route subcutaneous; summary of the method: as §4
Staphylococcus aureus [11] = assay: Reduction in bioluminescent methicillin-sensitive Staphylococcus aureus Xen29 in immunocompetent CD1 mouse at 100 mg/kg, sc after 4 hrs relative to control; design: scale not given: the % may be the effect or the level left; conditions: route subcutaneous; summary of the method: as §4
Staphylococcus aureus [12] = assay: Reduction in bioluminescent methicillin-sensitive Staphylococcus aureus Xen29 in immunocompetent CD1 mouse with peritonitis at 100 mg/kg, sc relative to control; design: scale not given: the % may be the effect or the level left; conditions: route subcutaneous; summary of the method: as §4
Staphylococcus aureus [13] = assay: Protection against methicillin-susceptible Staphylococcus aureus Xen29 infection in nonneutropenic CD1 mouse at 100 mg/kg, po after 7 days
Summary of the method: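 Female CD-1 mice (20–25 g, n = 5/group) were given an i.p. lethal inoculum of lux-bearing MSSA Xen-29 (2 × 10^7 to 5 × 10^8 CFU/mouse) suspended in 6% hog gastric mucin. A single dose was given by gavage 1 h after inoculation. Survival was recorded daily for 7 days after inoculation.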

Staphylococcus aureus [14] = assay: Reduction in bioluminescent methicillin-sensitive Staphylococcus aureus Xen29 in neutropenic CD1 mouse with peritonitis at 100 mg/kg, sc after 4 hrs relative to control; design: scale not given: the % may be the effect or the level left; conditions: route subcutaneous; summary of the method: as §3
Staphylococcus aureus [15] = assay: Reduction in bioluminescent methicillin-sensitive Staphylococcus aureus Xen29 in neutropenic CD1 mouse with peritonitis at 50 mg/kg, sc after 4 hrs relative to control; design: scale not given: the % may be the effect or the level left; conditions: route subcutaneous; summary of the method: as §3
Staphylococcus aureus [16] = assay: Antibacterial activity against methicillin-susceptible Staphylococcus aureus Xen29 infected neutropenic CD1 mouse assessed as mortality at 50 mg/kg, sc after 7 days; conditions: 168 h, route subcutaneous; summary of the method: as §2
Staphylococcus aureus [17] = assay: Reduction in bioluminescent methicillin-resistant Staphylococcus aureus Xen1 in neutropenic CD1 mouse with peritonitis at 50 mg/kg, sc after 5 hrs relative to control; design: scale not given: the % may be the effect or the level left; conditions: route subcutaneous
Summary of the method: (§6)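 Cyclophosphamide-neutropenic female CD-1 mice (150 mg/kg i.p. day −4, 100 mg/kg day −1) were infected i.p. with a lethal inoculum in 6% mucin. A single s.c. or gavage dose was given 1 h later. Mice were anesthetized and imaged hourly to 5 h. Region-of-interest total flux (photons/s/cm2) was averaged over 5 mice. Percent reduction is relative to time-matched saline (10 ml/kg s.c.) controls.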

Staphylococcus aureus [18] = assay: Reduction in bioluminescent methicillin-resistant Staphylococcus aureus Xen1 in neutropenic CD1 mouse with peritonitis at 50 mg/kg, sc after 2 hrs relative to control; design: scale not given: the % may be the effect or the level left; conditions: route subcutaneous; summary of the method: as §6
Staphylococcus aureus [19] = assay: Antibacterial activity against methicillin-susceptible Staphylococcus aureus Xen29 infected neutropenic CD1 mouse assessed as mouse survival at 50 mg/kg, sc after 24 hrs; conditions: route subcutaneous; summary of the method: as §2
Staphylococcus aureus [20] = assay: Reduction in bioluminescent methicillin-sensitive Staphylococcus aureus Xen29 in neutropenic CD1 mouse with peritonitis at 50 mg/kg, sc after 5 hrs relative to control; design: scale not given: the % may be the effect or the level left; conditions: route subcutaneous; summary of the method: as §3
Staphylococcus aureus [21] = assay: Reduction in bioluminescent methicillin-sensitive Staphylococcus aureus Xen29 in immunocompetent CD1 mouse with peritonitis at 50 mg/kg, sc after 4 hrs relative to control; design: scale not given: the % may be the effect or the level left; conditions: route subcutaneous; summary of the method: as §4
Staphylococcus aureus [22] = assay: Antibacterial activity against methicillin-resistant Staphylococcus aureus Xen1 infected neutropenic CD1 mouse assessed as mortality at 50 mg/kg, sc after 7 days; conditions: 168 h, route subcutaneous; summary of the method: as §2
Staphylococcus aureus [23] = assay: Reduction in bioluminescent methicillin-sensitive Staphylococcus aureus Xen29 in immunocompetent CD1 mouse with peritonitis at 50 mg/kg, sc after 3 hrs relative to control; design: scale not given: the % may be the effect or the level left; conditions: route subcutaneous; summary of the method: as §4
Staphylococcus aureus [24] = assay: Reduction in bioluminescent methicillin-sensitive Staphylococcus aureus Xen29 in immunocompetent CD1 mouse with peritonitis at 50 mg/kg, sc after 5 hrs relative to control; design: scale not given: the % may be the effect or the level left; conditions: route subcutaneous
Summary of the method: (§7)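 Peritonitis in healthy female CD-1 mice: lethal i.p. inoculum in 6% mucin, single s.c. dose 1 h later. Mice were anesthetized hourly (isoflurane inhalation or pentobarbital 60 mg/kg i.p.) and imaged ventral side up for 1–5 min. Total flux (photons/s/cm2) was taken over the infected-site region of interest and averaged over 5 mice. Percent reduction is versus saline-treated (10 ml/kg s.c.) controls at the same time point.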

Staphylococcus aureus [25] = assay: Reduction in bioluminescent methicillin-sensitive Staphylococcus aureus Xen29 in neutropenic CD1 mouse with peritonitis at 50 mg/kg, sc after 3 hrs relative to control; design: scale not given: the % may be the effect or the level left; conditions: route subcutaneous; summary of the method: as §6
Staphylococcus aureus [26] = assay: Reduction in bioluminescent methicillin-resistant Staphylococcus aureus Xen1 in immunocompetent CD1 mouse with peritonitis at 50 mg/kg, sc after 2 hrs relative to control; design: scale not given: the % may be the effect or the level left; conditions: route subcutaneous; summary of the method: as §7
Staphylococcus aureus [27] = assay: Antibacterial activity against methicillin-resistant Staphylococcus aureus Xen1 infected nonneutropenic CD1 mouse assessed as mouse survival at 50 mg/kg, sc after 7 days; conditions: 168 h, route subcutaneous; summary of the method: as §5
Staphylococcus aureus [28] = assay: Reduction in bioluminescent methicillin-sensitive Staphylococcus aureus Xen29 in neutropenic CD1 mouse with peritonitis at 50 mg/kg, sc after 2 hrs relative to control; design: scale not given: the % may be the effect or the level left; conditions: route subcutaneous; summary of the method: as §3
Staphylococcus aureus [29] = assay: Antibacterial activity against methicillin-resistant Staphylococcus aureus Xen1 infected neutropenic CD1 mouse assessed as mouse survival at 50 mg/kg, sc after 24 hrs; conditions: route subcutaneous; summary of the method: as §2
Staphylococcus aureus [30] = assay: Reduction in bioluminescent methicillin-sensitive Staphylococcus aureus Xen29 in immunocompetent CD1 mouse with peritonitis at 50 mg/kg, sc relative to control; design: scale not given: the % may be the effect or the level left; conditions: route subcutaneous; summary of the method: as §4
Staphylococcus aureus [31] = assay: Reduction in bioluminescent methicillin-resistant Staphylococcus aureus with peritonitis Xen1 in immunocompetent CD1 mouse at 50 mg/kg, sc after 3 hrs relative to control; design: scale not given: the % may be the effect or the level left; conditions: route subcutaneous; summary of the method: as §7

Compound `CCOc1ccc2ccccc2c1C(=O)N[C@@H]1C(=O)N2[C@@H]1SC(C)(C)[C@@H]2C(=O)O` [NAFCILLIN] has an MIC (Staphylococcus aureus [1]) of 64 µg/mL (≈ 154 µM), an MIC (Staphylococcus aureus [2]) of 0.5 µg/mL (≈ 1.21 µM) and a survival at 100 mg/kg (Staphylococcus aureus [3]) of 100%. The Activity (Staphylococcus aureus [4]) was 95.6%, the Activity (Staphylococcus aureus [5]) was 93% and the Activity (Staphylococcus aureus [6]) was 99.2%. For the same compound, the Activity (Staphylococcus aureus [7]) was 84%, the survival at 100 mg/kg (Staphylococcus aureus [8]) was 100% and the survival at 50 mg/kg (Staphylococcus aureus [9]) was 100%. For the same compound, the Activity (Staphylococcus aureus [10]) was 98%, the Activity (Staphylococcus aureus [11]) was 96% and the Activity (Staphylococcus aureus [12]) was 82%. For the same compound, the Activity (Staphylococcus aureus [13]) was 100% and the Activity (Staphylococcus aureus [14]) was 98.3%.
In the case of `CCCCCCCCCC(=O)N[C@@H](Cc1c[nH]c2ccccc12)C(=O)N[C@H](CC(N)=O)C(=O)N[C@@H](CC(=O)O)C(=O)N[C@@H]1C(=O)NCC(=O)N[C@@H](CCCN)C(=O)N[C@@H](CC(=O)O)C(=O)N[C@H](C)C(=O)N[C@@H](CC(=O)O)C(=O)NCC(=O)N[C@H](CO)C(=O)N[C@@H]([C@H](C)CC(=O)O)C(=O)N[C@@H](CC(=O)c2ccccc2N)C(=O)O[C@@H]1C`, the MIC (Staphylococcus aureus [1]) is reported as 0.5 µg/mL (≈ 0.309 µM), the MIC (Staphylococcus aureus [2]) is reported as 1 µg/mL (≈ 0.617 µM) and the Activity (Staphylococcus aureus [15]) is reported as 99.4%. It also gave a survival at 50 mg/kg (Staphylococcus aureus [16]) of 40%, an Activity (Staphylococcus aureus [17]) of 99.9% and an Activity (Staphylococcus aureus [18]) of 93%. It also gave a survival at 50 mg/kg (Staphylococcus aureus [19]) of 100%, an Activity (Staphylococcus aureus [20]) greater than 99.7% and an Activity (Staphylococcus aureus [21]) of 98%. It also gave a survival at 50 mg/kg (Staphylococcus aureus [22]) of 40%, an Activity (Staphylococcus aureus [23]) of 96% and an Activity (Staphylococcus aureus [24]) of 99%. For the same compound, the Activity (Staphylococcus aureus [25]) was 98%, the Activity (Staphylococcus aureus [26]) was 89% and the survival at 50 mg/kg (Staphylococcus aureus [9]) was 100%. It also gave a survival at 50 mg/kg (Staphylococcus aureus [27]) of 100%, an Activity (Staphylococcus aureus [28]) of 92% and a survival at 50 mg/kg (Staphylococcus aureus [29]) of 100%. The Activity (Staphylococcus aureus [30]) was 90% and the Activity (Staphylococcus aureus [31]) was 97%.
